Assay results as given in ChEMBL document CHEMBL1124459, “Activity of aromatic substituted phenylpiperazines lacking affinity for dopamine binding sites in a preclinical test of antipsychotic efficacy” (J Med Chem, 1989).
pKi: −log10 of the molar value.

What was measured:
[1] = biological target: T1, Serotonin 1 (5-HT1) receptor (Rattus norvegicus, UniProt P28564+P30940+P19327+P28565); assay: Inhibition of [3H]5-HT radioligand binding against 5-hydroxytryptamine 1 receptor; assay type: protein assay
[2] = biological target: T2, 5-hydroxytryptamine receptor 1A (Rattus norvegicus, UniProt P19327)
T2 sequence (P19327 whole entry): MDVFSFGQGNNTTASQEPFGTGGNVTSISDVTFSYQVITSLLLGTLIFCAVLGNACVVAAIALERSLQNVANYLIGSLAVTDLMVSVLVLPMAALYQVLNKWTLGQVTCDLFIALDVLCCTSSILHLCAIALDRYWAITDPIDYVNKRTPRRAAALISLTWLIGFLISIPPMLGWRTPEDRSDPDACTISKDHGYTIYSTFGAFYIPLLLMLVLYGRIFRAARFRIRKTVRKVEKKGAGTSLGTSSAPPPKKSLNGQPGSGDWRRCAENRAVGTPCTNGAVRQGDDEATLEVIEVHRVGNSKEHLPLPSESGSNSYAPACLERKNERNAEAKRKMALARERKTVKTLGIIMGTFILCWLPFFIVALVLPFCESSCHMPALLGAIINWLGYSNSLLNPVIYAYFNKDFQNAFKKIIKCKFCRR

[3] = biological target: T3, Serotonin 2 (5-HT2) receptor (Rattus norvegicus, UniProt P30994+P08909+P14842); assay: Binding affinity at rat 5-hydroxytryptamine 2 receptor by [3H]ketanserin displacement.; assay type: protein assay
[4] = biological target: T4, Adrenergic receptor alpha-1 (Rattus norvegicus, UniProt P15823+P23944+P43140); assay: Binding affinity against rat Alpha-1 adrenergic receptor.; assay type: protein assay
T4 sequence (P15823 whole entry): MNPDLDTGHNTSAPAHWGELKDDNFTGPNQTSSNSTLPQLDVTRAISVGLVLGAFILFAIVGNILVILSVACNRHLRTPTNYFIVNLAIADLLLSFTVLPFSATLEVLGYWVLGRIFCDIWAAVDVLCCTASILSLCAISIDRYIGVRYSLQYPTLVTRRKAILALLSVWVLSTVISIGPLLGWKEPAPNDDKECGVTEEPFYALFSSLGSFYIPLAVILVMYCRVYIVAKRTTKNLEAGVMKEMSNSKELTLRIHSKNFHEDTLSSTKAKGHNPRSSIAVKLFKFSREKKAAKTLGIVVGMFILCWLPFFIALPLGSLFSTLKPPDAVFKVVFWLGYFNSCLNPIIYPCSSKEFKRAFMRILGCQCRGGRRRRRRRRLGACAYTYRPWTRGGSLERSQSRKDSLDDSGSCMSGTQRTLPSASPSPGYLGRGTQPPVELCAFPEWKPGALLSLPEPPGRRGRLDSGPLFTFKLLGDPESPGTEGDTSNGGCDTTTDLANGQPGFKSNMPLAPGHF
T4 sequence (P23944 whole entry): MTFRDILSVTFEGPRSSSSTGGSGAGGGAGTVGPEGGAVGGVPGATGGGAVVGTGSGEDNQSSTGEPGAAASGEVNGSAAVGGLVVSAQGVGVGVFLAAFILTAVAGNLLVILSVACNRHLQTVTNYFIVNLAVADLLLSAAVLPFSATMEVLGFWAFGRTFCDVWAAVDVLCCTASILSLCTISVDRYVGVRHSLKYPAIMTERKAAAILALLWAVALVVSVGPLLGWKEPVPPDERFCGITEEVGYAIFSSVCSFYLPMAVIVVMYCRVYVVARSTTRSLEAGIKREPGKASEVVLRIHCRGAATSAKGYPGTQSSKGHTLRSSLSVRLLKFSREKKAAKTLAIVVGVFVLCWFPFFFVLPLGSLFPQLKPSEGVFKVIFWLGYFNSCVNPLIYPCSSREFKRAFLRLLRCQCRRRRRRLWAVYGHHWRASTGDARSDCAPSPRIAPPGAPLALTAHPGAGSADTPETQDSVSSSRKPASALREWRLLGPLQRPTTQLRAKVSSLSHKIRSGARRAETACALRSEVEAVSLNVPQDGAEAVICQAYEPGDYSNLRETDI
T4 sequence (P43140 whole entry): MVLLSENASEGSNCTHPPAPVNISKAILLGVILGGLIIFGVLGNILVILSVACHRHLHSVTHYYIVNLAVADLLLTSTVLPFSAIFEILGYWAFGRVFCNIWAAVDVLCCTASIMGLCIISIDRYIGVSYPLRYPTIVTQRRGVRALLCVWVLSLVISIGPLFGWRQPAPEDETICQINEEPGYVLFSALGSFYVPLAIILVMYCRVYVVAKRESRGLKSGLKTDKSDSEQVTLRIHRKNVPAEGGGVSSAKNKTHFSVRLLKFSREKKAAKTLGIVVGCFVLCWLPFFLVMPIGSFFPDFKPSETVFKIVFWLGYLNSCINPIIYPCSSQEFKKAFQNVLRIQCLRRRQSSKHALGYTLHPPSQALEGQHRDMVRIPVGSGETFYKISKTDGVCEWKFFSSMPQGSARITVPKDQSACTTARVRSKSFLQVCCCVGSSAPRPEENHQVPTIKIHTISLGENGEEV

D(1A) dopamine receptor [5] = biological target: T5, D(1A) dopamine receptor (Rattus norvegicus, UniProt P18901); assay: Binding affinity at rat Dopamine receptor D1 by [3H]SCH-23390 displacement.
In short: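 Rat striatal tissue suspended in 20 mM NaHepes without sucrose, at 250 volumes of the tissue weight. Labelled with [3H]SCH-23390 added as a 3 nM solution. Nonspecific binding set with unlabelled SCH-23390 added as a 30 μM solution. Incubated 20 min. Run in duplicate, with one to five concentration–response curves per compound.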

D(2) dopamine receptor [6] = biological target: T6, D(2) dopamine receptor (Rattus norvegicus, UniProt P61169); assay: Binding affinity against rat Dopamine receptor D2.
Rattus norvegicus [7] = assay: (§1) Effective dose in blocking conditioned avoidance responding (CAR) in the rat when administered intraperitoneally; assay type: functional; conditions: ip
In short: (§2)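 Rats trained on a discrete-trial single-lever conditioned avoidance task, dosed ip and tested at the time of peak effect. Each dose was given to 6–12 rats. CAR reduction and loss of escape responding were recorded.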

Rattus norvegicus [8] = organism: Rattus norvegicus; assay: (§3) The percent loss of escape responding was determined for the estimated effective dose 50 values for CAR block; assay type: functional
[9] = biological target: 5-hydroxytryptamine receptor 1B (Rattus norvegicus, UniProt P28564); assay: Binding affinity at rat 5-hydroxytryptamine 1B receptor by [3H]5-HT displacement.
[10] = biological target: T1, Serotonin 1 (5-HT1) receptor; assay: Binding affinity determined in radioreceptor binding assay by using [3H]5-HT radioligand against 5-hydroxytryptamine 1 receptor; assay type: protein assay
D(1A) dopamine receptor [11] = biological target: T5, D(1A) dopamine receptor; assay: Activity in radioreceptor binding assay by using […] against Dopamine receptor D1
Rattus norvegicus [12] = organism: Rattus norvegicus; assay: as §3; assay type: functional; in short: as §2; remark: listed apart in the source
[13] = biological target: T3, Serotonin 2 (5-HT2) receptor; assay: Binding affinity determined in radioreceptor binding assay by using [3H]ketanserin radioligand against 5-hydroxytryptamine 2 receptor; assay type: protein assay
D(2) dopamine receptor [14] = biological target: T6, D(2) dopamine receptor; assay: Binding affinity determined in radioreceptor binding assay against dopamine receptor D2
Rattus norvegicus [15] = assay: as §1; conditions: ip
D(1A) dopamine receptor [16] = biological target: T5, D(1A) dopamine receptor

T5 sequence (P18901 whole entry): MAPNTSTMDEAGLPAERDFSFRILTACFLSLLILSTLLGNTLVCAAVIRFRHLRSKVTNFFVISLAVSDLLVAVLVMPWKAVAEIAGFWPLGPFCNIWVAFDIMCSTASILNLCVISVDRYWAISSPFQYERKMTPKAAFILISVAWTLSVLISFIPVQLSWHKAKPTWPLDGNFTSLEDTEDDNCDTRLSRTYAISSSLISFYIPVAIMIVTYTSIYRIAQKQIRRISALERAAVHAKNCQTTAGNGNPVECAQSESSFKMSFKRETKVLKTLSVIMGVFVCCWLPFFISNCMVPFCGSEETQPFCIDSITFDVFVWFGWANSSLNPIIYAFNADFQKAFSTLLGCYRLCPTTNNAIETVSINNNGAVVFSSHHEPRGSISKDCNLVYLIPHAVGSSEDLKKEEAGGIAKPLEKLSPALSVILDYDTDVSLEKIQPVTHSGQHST
T6 sequence (P61169 whole entry): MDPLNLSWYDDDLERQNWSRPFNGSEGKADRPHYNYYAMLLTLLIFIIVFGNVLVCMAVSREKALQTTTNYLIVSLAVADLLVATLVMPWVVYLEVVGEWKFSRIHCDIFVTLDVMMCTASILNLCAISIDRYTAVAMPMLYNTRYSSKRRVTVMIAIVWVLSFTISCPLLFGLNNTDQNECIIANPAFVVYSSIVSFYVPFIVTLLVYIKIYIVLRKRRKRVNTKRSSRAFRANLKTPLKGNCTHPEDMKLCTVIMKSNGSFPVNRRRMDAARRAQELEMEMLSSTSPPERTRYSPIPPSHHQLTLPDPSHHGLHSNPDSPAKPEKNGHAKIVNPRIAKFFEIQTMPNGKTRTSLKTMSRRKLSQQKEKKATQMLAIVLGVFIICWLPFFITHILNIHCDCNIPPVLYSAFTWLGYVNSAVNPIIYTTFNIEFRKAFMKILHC
Chain of 5-hydroxytryptamine receptor 1B (P28564 whole entry): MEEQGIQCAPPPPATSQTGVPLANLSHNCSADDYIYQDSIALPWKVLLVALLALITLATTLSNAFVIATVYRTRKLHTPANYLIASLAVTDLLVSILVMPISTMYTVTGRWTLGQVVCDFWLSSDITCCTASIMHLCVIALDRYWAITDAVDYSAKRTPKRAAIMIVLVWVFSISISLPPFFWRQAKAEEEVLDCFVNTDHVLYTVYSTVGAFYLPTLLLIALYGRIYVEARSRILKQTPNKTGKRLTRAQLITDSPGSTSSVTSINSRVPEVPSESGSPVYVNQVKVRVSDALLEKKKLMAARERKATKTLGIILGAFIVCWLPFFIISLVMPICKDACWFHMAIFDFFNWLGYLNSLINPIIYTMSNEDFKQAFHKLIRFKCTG

Row | SMILES | Ki [1] | pKi [2] | Ki [3] | Ki [4] | pKi (D(1A) dopamine receptor [5]) | pKi (D(2) dopamine receptor [6]) | ED50 (Rattus norvegicus [7]) | Loss (Rattus norvegicus [8]) | pKi [9] | other results
1 | O=[N+]([O-])c1cccc(N2CCNCC2)c1 | 0.25 µM | ~6.49 | 0.419 µM | > 1 µM | < 6.00 | < 6.00 | 5.6 mg/kg | 4.3% | 7.47 | 
2 | Fc1cccc(N2CCNCC2)c1 | 0.0865 µM | 6.94 | > 1 µM | 0.67 µM | < 6.00 | < 6.00 | 3.2 mg/kg |  | 7.51 | 
3 | CCOc1ccccc1N1CCNCC1 | 0.0426 µM | 8.04 | 0.774 µM | 0.07 µM | < 6.00 | 6.84 | 3.4 mg/kg | ~1% | 7.86 | 
4 | N#Cc1ccccc1N1CCNCC1 | 0.0261 µM | 7.59 | > 1 µM | 0.214 µM | < 6.00 | < 6.00 | 5.7 mg/kg | 4.3% | 7.66 | 
5 | CC(C)c1ccccc1N1CCNCC1 |  | 7.90 | 0.19 µM | 0.168 µM |  | 6.95 | 5.9 mg/kg |  | 8.40 | Ki [10]: 0.0234 µM; pKi (D(1A) dopamine receptor [11]): < 6.00; Loss (Rattus norvegicus [12]): 0.1%
6 | Fc1ccccc1N1CCNCC1 | 0.0579 µM | 7.37 | > 1 µM | 0.373 µM | < 6.00 | < 6.00 | 5.1 mg/kg | 1.6% | 7.54 | 
7 | CCCCOc1ccccc1N1CCNCC1 | 0.0193 µM | 7.95 | 0.277 µM | 0.139 µM | < 6.00 | 6.61 | 11.2 mg/kg | 0.2% | 8.40 | 
8 | CCc1ccccc1N1CCNCC1 |  | 7.64 | 0.124 µM | 0.096 µM | < 6.00 | 6.35 | 6.8 mg/kg |  | 8.09 | Ki [10]: 0.0171 µM; Loss (Rattus norvegicus [12]): 2.5%
9 | COc1ccccc1N1CCNCC1 | 0.029 µM | 8.02 | > 1 µM | 0.51 µM | < 6.00 |  | 5.6 mg/kg | 1.8% | 7.76 | 
10 | CC(C)Oc1ccccc1N1CCNCC1 | 0.019 µM | 8.12 | 0.235 µM | 0.084 µM | < 6.00 | 7.19 | 4.8 mg/kg | 0.4% | 8.16 | 
11 | Cc1ccccc1N1CCNCC1 |  | 7.56 |  | 0.108 µM | < 6.00 | < 6.00 | > 20 mg/kg |  | 7.35 | Ki [10]: 0.0624 µM; Ki [13]: 0.558 µM
12 | Clc1ccccc1N1CCNCC1 |  | 7.71 | > 1 µM |  |  |  |  | 3.1% | 7.93 | pKi (D(2) dopamine receptor [14]): < 6.00; ED50 (Rattus norvegicus [15]): 10.2 mg/kg; pKi (D(1A) dopamine receptor [16]): < 6.00
13 | CCCc1ccccc1N1CCNCC1 |  | 7.71 | 0.232 µM | 0.117 µM | < 6.00 | 6.42 | > 15 mg/kg |  | 7.80 | Ki [10]: 0.0349 µM
14 | CCCCc1ccccc1N1CCNCC1 |  | 7.72 | 0.204 µM | 0.0318 µM | < 6.00 | 6.08 | > 15 mg/kg |  | 8.08 | Ki [10]: 0.0648 µM
15 | CCCN(CCC)C1CCc2cccc(O)c2C1 (stereo unspecified) [8-OH-DPAT] |  |  |  |  |  |  | 0.5 mg/kg |  |  | 
16 | CN1[C@@H]2CC[C@H]1C[C@@H](OC(=O)C(CO)c1ccccc1)C2 (stereo partly specified) [ATROPINE] |  |  |  |  |  |  | 3 mg/kg |  |  | 
17 | Clc1cccc(N2CCNCC2)c1 [CHLOROPHENYLPIPERAZINE] | 0.025 µM | 7.64 | 0.04 µM | 0.236 µM | < 6.00 | < 6.00 | 2.4 mg/kg | 1.5% | 8.36 | 
18 | CN(C)CCCN1c2ccccc2Sc2ccc(Cl)cc21 [CHLORPROMAZINE] |  |  |  |  |  |  | 1.8 mg/kg | 0.2% |  | 
19 | CN1CCN(C2=Nc3cc(Cl)ccc3Nc3ccccc32)CC1 [CLOZAPINE] |  |  |  |  |  |  |  | 12.6% |  | 
20 | COC(=O)[C@H]1[C@@H](OC(=O)c2ccccc2)C[C@@H]2CC[C@H]1N2C [COCAINE] |  |  |  |  |  |  | 10 mg/kg |  |  | 
21 | CNCCCN1c2ccccc2CCc2ccccc21 [DESIPRAMINE] |  |  |  |  |  |  | 20 mg/kg |  |  | 
22 | CN1C(=O)CN=C(c2ccccc2)c2cc(Cl)ccc21 [DIAZEPAM] |  |  |  |  |  |  | 10 mg/kg |  |  | 
23 | O=C(CCCN1CCC(O)(c2ccc(Cl)cc2)CC1)c1ccc(F)cc1 [HALOPERIDOL] |  |  |  |  |  |  |  | 1.7% |  | 
24 | CCN(CC)C(=O)[C@@H]1C=C2c3cccc4[nH]cc(c34)C[C@H]2N(C)C1 [LYSERGIDE] |  |  |  |  |  |  | 0.32 mg/kg |  |  | 
25 | Clc1cncc(N2CCNCC2)n1 [MK-212] |  | 6.69 | > 1 µM | 0.913 µM | < 6.00 | < 6.00 | 2.8 mg/kg | 19% | 6.75 | Ki [10]: 0.844 µM
26 | c1ccc(C2(N3CCCCC3)CCCCC2)cc1 [PHENCYCLIDINE] |  |  |  |  |  |  | 1 mg/kg |  |  | 
27 | c1ccc(N2CCNCC2)cc1 [PHENYLPIPERAZINE] | 0.149 µM | 6.83 | 0.668 µM | 0.794 µM | < 6.00 | < 6.00 | 2.7 mg/kg | 6% | 7.20 | 
28 | CSc1ccc2c(c1)N(CCC1CCCCN1C)c1ccccc1S2 (stereo unspecified) [THIORIDAZINE] |  |  |  |  |  |  | 9.7 mg/kg | 7.3% |  | 
29 | CN1CCN(CCCN2c3ccccc3Sc3ccc(C(F)(F)F)cc32)CC1 [TRIFLUOPERAZINE] |  |  |  |  |  |  | 0.52 mg/kg | 1.2% |  | 
